# According to ChEMBL document CHEMBL2321875 (J Med Chem, 2013):
# Active and inactive are the calls of the source. The rule behind the calls is not given here.
# Target: T1, Protein-serine O-palmitoleoyltransferase porcupine (Mus musculus, UniProt Q9JJJ7)
# T1 sequence (Q9JJJ7 whole entry): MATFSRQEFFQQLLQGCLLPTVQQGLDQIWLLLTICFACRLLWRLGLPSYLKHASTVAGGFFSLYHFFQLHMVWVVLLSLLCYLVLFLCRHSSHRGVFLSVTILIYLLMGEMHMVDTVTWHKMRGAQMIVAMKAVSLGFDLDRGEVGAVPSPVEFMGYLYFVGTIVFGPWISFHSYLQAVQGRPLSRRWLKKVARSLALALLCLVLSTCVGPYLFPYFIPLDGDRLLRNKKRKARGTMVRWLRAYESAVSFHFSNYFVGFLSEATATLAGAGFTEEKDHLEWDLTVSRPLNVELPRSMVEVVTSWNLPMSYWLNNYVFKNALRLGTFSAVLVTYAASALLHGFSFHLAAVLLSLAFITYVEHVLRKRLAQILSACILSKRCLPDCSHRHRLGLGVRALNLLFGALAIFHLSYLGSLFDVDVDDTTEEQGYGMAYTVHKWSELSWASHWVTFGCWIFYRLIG
# Assay: Inhibition of porcupine-mediated Wnt signalling in mouse L cells after 24 hrs by SuperTopflash reporter assay
# Type: cell-based
# Conditions: not given
row,EC50 [nM],SMILES
1,300,CCOC(=O)c1ccc(NC(=O)CSc2nc3c(c(=O)n2-c2ccccc2)SCC3)cc1
2,1.5,O=C(CSc1nc2c(c(=O)n1-c1ccccc1)SCC2)Nc1ncc(-c2ccoc2)cn1
3,3.5,O=C(CSc1nc2c(c(=O)n1-c1ccccc1)SCC2)Nc1ncc(-c2ccco2)cn1
4,30,O=C(CSc1nc2c(c(=O)n1-c1ccccc1)SCC2)Nc1ccc(N2CCCCC2)cc1
5,1000,CCOc1ccc(NC(=O)CSc2nc3c(c(=O)n2-c2ccccc2)SCC3)cc1
6,580,COc1ccc2nc(NC(=O)CSc3nc4c(c(=O)n3-c3ccccc3)SCC4)ccc2c1
7,30,Cc1ccc2nc(NC(=O)CSc3nc4c(c(=O)n3-c3ccccc3)SCC4)sc2c1
8,55,O=C(CSc1nc2c(c(=O)n1-c1ccccc1)SCC2)Nc1ncc(-c2ccccc2)s1
9,350,O=C(CSc1nc2c(c(=O)n1-c1ccccc1)SCC2)Nc1nc(-c2ccccc2)cs1
10,2,O=C(CSc1nc2c(c(=O)n1-c1ccccc1)SCC2)Nc1ccc(-c2ccsc2)cn1
11,0.5,O=C(CSc1nc2c(c(=O)n1-c1ccccc1)SCC2)Nc1ccc(-c2ccccc2)cn1
12,4,O=C(CSc1nc2c(c(=O)n1-c1ccccc1)SCC2)Nc1ccc(-c2ccccn2)cc1
13,0.3,O=C(CSc1nc2c(c(=O)n1-c1ccccc1)SCC2)Nc1ccc(-c2ccccc2)nc1
14,> 5000,O=C(CSc1nc2c(c(=O)n1-c1ccccc1)SCC2)Nc1cccc(-c2ccccc2)c1
15,> 1000,CN(C)c1ccc(NC(=O)CSc2nc3c(c(=O)n2-c2ccccc2)SCC3)cc1
16,3.5,O=C(CSc1nc2c(c(=O)n1-c1ccccc1)SCC2)Nc1ccc(-c2ccco2)cn1
17,> 5000,O=C(CSc1nc2c(c(=O)n1-c1ccccc1)SCC2)Nc1ccccc1-c1ccccc1
18,> 1000,CC(=O)c1ccc(NC(=O)CSc2nc3c(c(=O)n2-c2ccccc2)SCC3)cc1
19,0.45,O=C(CSc1nc2c(c(=O)n1-c1ccccc1)SCC2)Nc1ccc(-c2cccnc2)cc1
20,3,O=C(CSc1nc2c(c(=O)n1-c1ccccc1)SCC2)Nc1ccc(-c2ccncc2)cc1
21,1.5,O=C(CSc1nc2c(c(=O)n1-c1ccccc1)SCC2)Nc1ccc(-c2ccoc2)cn1
22,40,COc1ccc2nc(NC(=O)CSc3nc4c(c(=O)n3-c3ccccc3)SCC4)sc2c1
23,1,O=C(CSc1nc2c(c(=O)n1-c1ccccc1)SCC2)Nc1ccc(-c2cccnc2)cn1
24,40,O=C(CSc1nc2c(c(=O)n1-c1ccccc1)SCC2)Nc1nc2ccc(Cl)cc2s1
25,0.75,O=C(CSc1nc2c(c(=O)n1-c1ccccc1)SCC2)Nc1ccc(-c2ccccc2)cc1
26,0.3,O=C(CSc1nc2c(c(=O)n1-c1ccccc1)SCC2)Nc1ccc(-c2cccs2)cn1

# Continued, molecule first:
row,SMILES,EC50 [nM]
1,COc1ccc(-n2nc(C(=O)NCC(=O)Nc3nc4ccc(OC)cc4s3)c3ccccc3c2=O)cc1,60
2,COc1ccc(-n2nc(C(=O)NCC(=O)Nc3nc4ccc(C)cc4s3)c3ccccc3c2=O)cc1,25
3,COc1ccccc1-n1c(SCC(=O)Nc2nc3ccc(C)cc3s2)nc2c(c1=O)SCC2,25
4,COc1ccc2nc(NC(=O)CSc3nc4c(c(=O)n3-c3ccccc3OC)SCC4)sc2c1,50
5,O=C(CNC(=O)c1nn(-c2ccc(F)cc2)c(=O)c2ccccc12)Nc1nc2ccc(C(F)(F)F)cc2s1,90
6,COc1ccccc1-n1nc(C(=O)NCC(=O)Nc2nc3ccccc3s2)c2ccccc2c1=O,10000
7,Cc1ccc2nc(NC(=O)CSc3nc4c(c(=O)n3C)SC(C)C4)sc2c1 (stereo not drawn),15
8,O=C(CNC(=O)c1nn(-c2ccc(F)cc2)c(=O)c2ccccc12)Nc1nc2ccc(Cl)cc2s1,25
9,COc1ccccc1-n1c(SCC(=O)Nc2nc3ccc(Cl)cc3s2)nc2c(c1=O)SCC2,50
10,O=C(CNC(=O)c1nn(-c2ccccc2)c(=O)c2ccccc12)Nc1nc2ccccc2s1,2600
11,COc1ccc2nc(NC(=O)CNC(=O)c3nn(-c4ccc(F)cc4)c(=O)c4ccccc34)sc2c1,90
12,COc1ccc(-n2c(SCC(=O)Nc3nc4ccc(OC)cc4s3)nc3c(c2=O)SCC3)cc1,120
13,COc1ccc2nc(NC(=O)CSc3nc4c(c(=O)n3-c3ccc(F)cc3)SCC4)sc2c1,250
14,COc1ccc2nc(NC(=O)CNC(=O)c3nn(-c4ccccc4)c(=O)c4ccccc34)sc2c1,210
15,O=C(CSc1nc2c(c(=O)n1-c1ccc(F)cc1)SCC2)Nc1nc2ccc(Cl)cc2s1,175
16,COc1ccccc1-n1c(SCC(=O)Nc2nc3ccc(C(F)(F)F)cc3s2)nc2c(c1=O)SCC2,30
17,O=C(CNC(=O)c1nn(-c2ccccc2)c(=O)c2ccccc12)Nc1nccs1,> 25000
18,COc1ccc2nc(NC(=O)CNC(=O)c3ccc(=O)n(-c4ccccc4)c3)sc2c1,> 25000
19,CCOC(=O)c1ccc2nc(NC(=O)CNC(=O)c3nn(-c4ccccc4)c(=O)c4ccccc34)sc2c1,> 25000

row,SMILES,EC50 [nM]
1,Cc1ccc2nc(NC(=O)CNC(=O)c3nn(-c4ccccc4)c(=O)c4ccccc34)sc2c1,35
2,CCn1c(SCC(=O)Nc2nc3ccccc3s2)nc2c(c1=O)SC(C)C2 (stereo not drawn),4000
3,COc1ccc(-n2nc(C(=O)NCC(=O)Nc3nc4ccccc4s3)c3ccccc3c2=O)cc1,25000
4,COc1ccc2nc(NC(=O)CNC(=O)c3nn(-c4ccccc4OC)c(=O)c4ccccc34)sc2c1,90
5,Cc1ccc2nc(NC(=O)CSc3nc4c(c(=O)n3-c3ccc(F)cc3)SCC4)sc2c1,40
6,COc1ccc(-n2c(SCC(=O)Nc3nc4ccc(Cl)cc4s3)nc3c(c2=O)SCC3)cc1,35
7,COc1ccc(-n2c(SCC(=O)Nc3nc4ccc(C(F)(F)F)cc4s3)nc3c(c2=O)SCC3)cc1,100
8,O=C(CSc1nc2c(c(=O)n1-c1ccccc1)SCC2)Nc1ccc(-c2cncnc2)cn1,5.5
9,O=C(CNC(=O)c1nn(-c2ccccc2)c(=O)c2ccccc12)Nc1nc2ccc(C(F)(F)F)cc2s1,110
10,O=C(CSc1nc2c(c(=O)n1-c1ccccc1)SCC2)Nc1nc2ccc(C(F)(F)F)cc2s1,40
11,Cc1ccc2nc(NC(=O)CNC(=O)c3nn(-c4ccc(F)cc4)c(=O)c4ccccc34)sc2c1,100
12,COc1ccc(-n2nc(C(=O)NCC(=O)Nc3nc4ccc(Cl)cc4s3)c3ccccc3c2=O)cc1,15
13,O=C(CSc1nc2c(c(=O)n1-c1ccc(F)cc1)SCC2)Nc1nc2ccc(C(F)(F)F)cc2s1,100
14,O=C(CNC(=O)c1nn(-c2ccccc2)c(=O)c2ccccc12)Nc1nc2ccc([N+](=O)[O-])cc2s1,240
15,O=C(CNC(=O)c1nn(-c2ccccc2)c(=O)c2ccccc12)Nc1nc2ccc(Cl)cc2s1,30
16,O=C(CNC(=O)c1nn(-c2ccc(F)cc2)c(=O)c2ccccc12)Nc1nc2ccccc2s1,> 25000
17,O=C(CNC(=O)c1nn(-c2ccccc2)c(=O)c2ccccc12)Nc1nc2ccc(F)cc2s1,470
18,O=C(CSc1nc2c(c(=O)n1-c1ccccc1)SCC2)Nc1ncc(-c2ccccc2)cn1,15

# Test system: not listed separately
# Assay: Half life in mouse plasma at 2 uM
# Type: ADME, cell-free
# Conditions: not given
row,half-life at 2 µM [min],SMILES
1,2,O=C(CSc1nc2c(c(=O)n1-c1ccccc1)SCC2)Nc1ccc(-c2ccccc2)cn1

# Test system: not listed separately
# Assay: Half life in rat plasma at 2 uM
# Type: ADME, cell-free
# Conditions: not given
row,half-life at 2 µM [min],SMILES
1,190,O=C(CSc1nc2c(c(=O)n1-c1ccccc1)SCC2)Nc1ccc(-c2ccccc2)cn1

# Test system: Danio rerio
# Assay: In vivo inhibition of porcupine in juveline stage of zebrafish assessed as inhibition of Wnt-mediated tail fin regeneration at 5 uM
# Type: functional, organism-based
# Conditions: not given
row,SMILES,inhibition
1,O=C(CSc1nc2c(c(=O)n1-c1ccccc1)SCC2)Nc1ccc(-c2ccccc2)cn1,Active

# Test system: not listed separately
# Assay: Half life in ICR/CD-1 mouse liver S9 fraction at 2 uM by LC-MS/MS analysis
# Type: ADME, subcellular
# Conditions: not given
row,half-life at 2 µM [min],SMILES
1,26,O=C(CSc1nc2c(c(=O)n1-c1ccccc1)SCC2)Nc1ccc(-c2ccccc2)cn1

# Target: T2, Protein-serine O-palmitoleoyltransferase porcupine (Homo sapiens) (UniProt Q9H237)
# T2 sequence (whole entry): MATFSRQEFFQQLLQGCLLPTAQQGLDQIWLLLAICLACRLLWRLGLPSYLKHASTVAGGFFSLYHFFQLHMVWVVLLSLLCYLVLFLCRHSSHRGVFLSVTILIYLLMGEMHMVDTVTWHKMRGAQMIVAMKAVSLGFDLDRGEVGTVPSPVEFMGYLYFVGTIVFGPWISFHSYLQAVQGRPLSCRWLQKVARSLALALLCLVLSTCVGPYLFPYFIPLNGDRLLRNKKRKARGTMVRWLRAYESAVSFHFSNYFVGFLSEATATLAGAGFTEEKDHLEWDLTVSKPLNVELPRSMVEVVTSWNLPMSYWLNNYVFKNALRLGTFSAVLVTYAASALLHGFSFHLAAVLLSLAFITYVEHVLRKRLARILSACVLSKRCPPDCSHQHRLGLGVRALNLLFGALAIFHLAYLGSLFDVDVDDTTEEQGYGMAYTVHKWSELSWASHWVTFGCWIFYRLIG
# Assay: Inhibition of porcupine-mediated phosphorylation of dishevelled 2 in HEK293 cells at 2.5 uM
# Type: cell-based
# Conditions: not given
row,inhibition,SMILES
1,Active,O=C(CSc1nc2c(c(=O)n1-c1ccccc1)SCC2)Nc1ccc(-c2ccccc2)cn1

# Test system: Danio rerio
# Assay: In vivo inhibition of porcupine in zebrafish embryos assessed as inhibition of Wnt/beta-casein-mediated posterior axis formation at 1 to 5 uM applied in aquarium water by mCherry-based reporter gene assay
# Type: functional, organism-based
# Conditions: in the assay text read “beta-catenin” for “beta-casein”
# Procedure, shortened: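 Zebrafish embryos carrying an mCherry-based Wnt/β-catenin signaling reporter were exposed to increasing concentrations of compound in the aquarium water. Whole-animal fluorescence intensity was quantified, and posterior axis formation was scored.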
row,SMILES,inhibition
1,O=C(CSc1nc2c(c(=O)n1-c1ccccc1)SCC2)Nc1ccc(-c2ccccc2)cn1,Active
2,O=C(CSc1nc2c(c(=O)n1-c1ccccc1)SCC2)Nc1ccc(-c2cncnc2)cn1,inactive
3,O=C(CSc1nc2c(c(=O)n1-c1ccccc1)SCC2)Nc1ccc(-c2ccoc2)cn1,inactive
4,O=C(CSc1nc2c(c(=O)n1-c1ccccc1)SCC2)Nc1ccc(-c2cccs2)cn1,Active

# Target: T3, Protein-serine O-palmitoleoyltransferase porcupine (Mus musculus) (UniProt Q9JJJ7)
# T3 sequence (whole entry): T1 sequence (Q9JJJ7 whole entry)
# Assay: Inhibition of porcupine in E11.5 mouse embryo kidney assessed as inhibition of Wnt-mediated branching morphogenesis at 10 to 50 nM measured every 24 hrs by fluorescent stereoscopic analysis relative to control
# Conditions: not given
# Procedure, shortened: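 Kidneys from E11.5 Hoxb7Cre;RosaTomato mouse embryos were cultured at the air/media interface in media containing 1 nM to 1 μM compound, with DMSO controls. Media was replaced and fluorescent stereoscope images were taken every 24 h. The read-out was the fold increase in ureteric bud tip number from 0 to 48 h, compared by Student t test.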
row,inhibition,SMILES
1,Active,O=C(CSc1nc2c(c(=O)n1-c1ccccc1)SCC2)Nc1ccc(-c2ccccc2)cn1
